Rows were chosen to be rich in hits. Some 2.8% of all compounds tested hit in one or more screens of this group.
NPY-Y1 antag = blocks the human neuropeptide Y Y1 receptor; P25929; HEK293-CNG Y1 cells, membrane potential fluorescence; NPY at EC95, then isoproterenol; inhibition, % at 3.6 µM; actives 1% (n = 200,000); AID 1040;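 active means inhibition above the campaign mean inhibition of all tested compounds plus 3 SD, cut at about 20% in these data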;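 further: 0% = DMSO wells given NPY plus isoproterenol and 100% = isoproterenol alone without NPY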
Target sequence (P25929 whole entry, looked up): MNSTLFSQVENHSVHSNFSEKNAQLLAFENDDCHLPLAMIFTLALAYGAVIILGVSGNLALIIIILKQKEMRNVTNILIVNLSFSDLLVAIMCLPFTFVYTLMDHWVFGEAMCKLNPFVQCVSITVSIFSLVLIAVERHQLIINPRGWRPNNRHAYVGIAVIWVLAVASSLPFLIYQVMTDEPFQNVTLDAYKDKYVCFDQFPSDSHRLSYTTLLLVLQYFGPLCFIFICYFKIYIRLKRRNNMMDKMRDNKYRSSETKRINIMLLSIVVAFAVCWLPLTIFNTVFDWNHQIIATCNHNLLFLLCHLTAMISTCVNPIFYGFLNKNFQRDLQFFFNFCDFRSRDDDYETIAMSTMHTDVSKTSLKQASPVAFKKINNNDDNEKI
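Benchmarks – high control isoproterenol alone, low control NPY with isoproterenol · Material – HEK293 Y1/CNG channel cell line · Times – dye 3 h, compound 60 min room temperature, stimulation 45 min · Probe or stimulus – NPY (25 nM), isoproterenol (1 µM), Ro 20-1724 (25 µM) · Evaluation – % inhibition of NPY effect · Signal – fluorescence, membrane potential probe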
NPY-Y2 antag = antagonists of human neuropeptide Y receptor Y2 | inhibition, % at 2.7 µM | P49146 | actives 0.99% (n = 140,000) | NPY-Y2 expressing cells, antagonist mode | AID 793;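 further: 0% = vehicle with agonist challenge and 100% = reference antagonist with challenge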
NPY-Y1 PAM-ag = potentiates or activates human NPY-Y1 receptor; actives 0.37% (n = 220,000); AID 1304; activation, % at 3.6 µM; NPY-Y1 expressing cells, potentiator/agonist activation; in the data active means activation above about 33%, passing the limit was not always enough;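 further: cells stimulated with NPY at EC10 then isoproterenol at EC100; 0% = low agonist plus stimulus and 100% = saturating agonist plus stimulus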
PGE2 EP2 inh = inhibitors of human EP2 prostaglandin E2 receptor; AID 1422; actives 0.52% (n = 260,000); inhibition, % at 25 µM; P43116; C6 glioma cells expressing human EP2, cAMP TR-FRET; cells stimulated with saturating PGE2;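 active means percent inhibition above 40 after rounding to a whole number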;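 further: rat C6 glioma host cells with rolipram phosphodiesterase inhibitor present; the protocol text gives 20 µM as final concentration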
Target sequence (P43116 whole entry, looked up): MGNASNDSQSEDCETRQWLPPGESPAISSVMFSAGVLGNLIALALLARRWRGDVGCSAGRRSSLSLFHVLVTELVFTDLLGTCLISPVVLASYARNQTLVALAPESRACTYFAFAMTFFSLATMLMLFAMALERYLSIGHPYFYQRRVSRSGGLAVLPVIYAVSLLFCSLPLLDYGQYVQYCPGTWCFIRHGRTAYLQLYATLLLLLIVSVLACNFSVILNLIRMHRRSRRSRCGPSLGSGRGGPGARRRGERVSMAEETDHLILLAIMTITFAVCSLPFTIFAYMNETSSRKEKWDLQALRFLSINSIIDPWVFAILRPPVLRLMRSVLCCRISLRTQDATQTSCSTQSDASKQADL
NPY2 pot ag = potentiates or activates human NPY-Y2 receptor; actives 0.45% (n = 220,000); activation, % at 3.6 µM; cells expressing NPY-Y2, potentiator/agonist read-out; P49146; in the data active means activation above about 27%;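 further: cells stimulated with NPY near EC25 plus isoproterenol at EC100; 0% = vehicle plus submaximal agonist and 100% = vehicle plus saturating agonist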
EP2 modulator = modulators of human EP2 prostaglandin E2 receptor; P43116; EP2-expressing cells, cAMP HTRF FRET, PGE2 co-stimulation; induction, % at 25 µM; actives 0.83% (n = 260,000); AID 940;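 active means compounds whose cAMP rise, as percent of the full-agonist control response, exceeds 60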;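 further: rat C6 glioma line stably carrying human EP2 under a CMV promoter; the protocol text gives 20 µM as final concentration; 100% = response of wells given 1 µM PGE2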
NPY-Y1 ant conf = human NPY-Y1 antagonism, confirmation. shares compounds with NPY-Y1 antag. inhibition, % at 3.6 µM. HEK293-CNG NPY-Y1, membrane potential fluorescence, cAMP; NPY challenge against isoproterenol-raised cAMP. AID 1254. actives 21% (n = 1,200); in the data active means inhibition above about 20%;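 further: 0% = vehicle with agonist plus stimulus and 100% = stimulus alone without agonist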
NPY2 antag ctr = counter-screen for NPY-Y1 antagonists: human NPY-Y2 antagonism; actives 28% (n = 1,200); inhibition, % at 3.6 µM; HEK293 NPY-Y2 CNG membrane potential fluorescence; cells given NPY, then isoproterenol; shares compounds with NPY-Y1 antag;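 further: 0% = DMSO with agonist challenge and 100% = reference antagonist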
NPY-Y1 confirm = human NPY-Y1 potentiation or agonism, confirmation; activation, % at 3.6 µM; actives 20% (n = 280); cell-based NPY-Y1 potentiator/agonist assay; AID 1546; shares compounds with NPY-Y1 PAM-ag; in the data active means activation above about 45%;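 further: cells challenged with NPY at its EC10 plus isoproterenol stimulus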
NPY-Y2 counter = NPY-Y2 potentiation or agonism as NPY-Y1 counter-screen; HEK293-CNG cells, membrane-potential fluorescence (FLIPR), 1536-well; AID 1649; actives 20% (n = 280); activation, % at 3.6 µM; shares compounds with NPY-Y1 PAM-ag; in the data active means activation above about 33%
NPY-Y1 agonist = activates human NPY-Y1, counter-screen for NPY-Y1 potentiators. shares compounds with NPY-Y1 PAM-ag. HEK293 Y1-CNGC, membrane potential fluorescence, agonist mode. activation, % at 3.6 µM. actives 50% (n = 280). AID 1697;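 active means percent activation above the mean of DMSO-only control wells plus 3 SD of those wells, cut at about 18% in these data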;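 further: cells challenged with isoproterenol plus Ro 20-1724 with no NPY in test wells; Y1 agonism lowers isoproterenol-driven cAMP and reduces probe fluorescence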
NPY-Y2 agonist = counter-screen for NPY-Y1 potentiators or agonists: agonists of NPY-Y2. shares compounds with NPY-Y1 PAM-ag. HEK293 Y2-CNGC, membrane potential fluorescence, agonist mode. activation, % at 3.6 µM. actives 67% (n = 280). AID 1698;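 active means activation above the solvent-only control wells' mean plus 3 SD, cut at about 11% in these data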;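 further: 0% = DMSO with isoproterenol and 100% = 40 nM NPY maximal response; agonism lowers cAMP so well fluorescence drops in active wells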
CNGC counter = blocks cyclic nucleotide gated channel in NPY-Y1 counter-screen; shares compounds with NPY-Y1 PAM-ag; HEK293-CNG parental, isoproterenol cAMP, membrane potential fluorescence; inhibition, % at 3.6 µM; actives 42% (n = 280);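 active means inhibition above the mean of stimulated solvent-only control wells plus 3 SD, cut at about 22% in these data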;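 further: 0% = isoproterenol-stimulated DMSO wells and 100% = unstimulated DMSO wells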
The depositor's hits bear a star; / = not tested or not shown. Unless noted, no stated cut-off is given here; in the data, active means inhibition above about 17%; inactive means the rest.

SMILES | NPY-Y1 antag | NPY-Y2 antag | NPY-Y1 PAM-ag | PGE2 EP2 inh | NPY2 pot ag | EP2 modulator | NPY-Y1 ant conf | NPY2 antag ctr | others
Cc1ccc(Cl)cc1N1CCN(CC(O)COCc2ccco2)CC1 (centres undefined) | 21* | 10 | -47 | 9 | -17 | 24 | 13 | 7
COc1ccc(-c2noc(CN3CCCCC3c3nccn3C)n2)cc1 (centres undefined) | 42* | / | -25 | 7 | -22 | -43 | 30* | 14
Cc1cc(C)cc(OCC(O)CN2CCN(Cc3ccc4c(c3)OCO4)CC2)c1 (centres undefined) | -2 | / | 50* | 6 | 11 | -57 | / | / | NPY-Y1 confirm=-15;NPY-Y2 counter=-4;NPY-Y1 agonist=-3;NPY-Y2 agonist=8;CNGC counter=-11
CC(C)[C@H](Cn1nc(-c2cccs2)ccc1=O)NC(=O)Cn1nnc2ccccc21 | / | / | / | 9 | / | -16 | / | /
Cc1ccccc1NCC(=O)N/N=C/c1c[nH]c2ccccc12 | -10 | / | 46* | 14 | 15 | -93 | / | / | NPY-Y1 confirm=29;NPY-Y2 counter=25;NPY-Y1 agonist=27*;NPY-Y2 agonist=18*;CNGC counter=29*
C=CCn1c(C(C)NC(=O)c2cccs2)n[nH]c1=S (centres undefined) | 2 | 10 | 14 | 7 | -3 | 27 | / | /
Cc1nc2sc3c(c2c2nnc(SCC(=O)c4ccccc4F)n12)CCCC3 | / | / | / | 4 | / | 2 | / | /
CCOC(=O)c1[nH]c(C)c(C(=O)OCC(=O)NC(=O)NC(C)(C)C)c1C | 21* | 0 | -7 | 7 | -8 | -12 | 0 | 2
Cc1ccc2[nH]c(=O)c(CN(Cc3ccc(F)cc3)Cc3nnnn3Cc3ccco3)cc2c1 | / | / | / | 11 | / | -4 | / | /
COc1ccc(/C=C/C(=O)NC(C)CCc2ccccc2)cc1OC (centres undefined) | 8 | / | 17 | 7 | 7 | -78 | / | /
CC(OC(=O)c1ccc(NS(=O)(=O)c2ccc3[nH]c(=O)[nH]c3c2)cc1)C(=O)Nc1ccc(Cl)cc1 (centres undefined) | 3 | / | 67* | 7 | -23 | -12 | / | / | NPY-Y1 confirm=-2;NPY-Y2 counter=-3;NPY-Y1 agonist=-4;NPY-Y2 agonist=2;CNGC counter=-3
CN(C)CCN(Cc1cc(Cl)c(O)c(Cl)c1)Cc1cccs1 | / | / | / | 4 | / | 14 | / | /
Clc1ccc(-c2nnc(-c3ccccc3Cl)o2)cc1 | 25* | 7 | -12 | 5 | -4 | 29 | 8 | 8
CCOC(=O)C1=C(C)NC2=C(C(=O)CCC2)C1c1cn(Cc2ccc(Cl)cc2Cl)nc1-c1ccccc1 (centres undefined) | 35* | 12 | -46 | / | -16 | 3 | 30* | 39*
O=Cc1cc2ccccc2nc1SCc1ccc(Cl)cc1 | 26* | 2 | 9 | 5 | -13 | 57 | -5 | 7
Cc1nc2c(c(=O)[nH]1)CCN(Cc1ccc3c4ccccc4n(C)c3c1)C2 | / | / | / | 7 | / | -51 | / | /
Cn1ccnc1C1CCCCN1Cc1nc(-c2ccc3c(c2)OCO3)no1 (centres undefined) | 42* | / | -21 | 2 | -18 | -20 | 27* | 10
CC1CCC(C(C)C)C(OCC(O)CN2CCCC(C)C2)C1 (centres undefined) | 28* | / | 47* | 5 | 12 | -8 | 27* | 21* | NPY-Y1 confirm=5;NPY-Y2 counter=5;NPY-Y1 agonist=8;NPY-Y2 agonist=14*;CNGC counter=-13
Cc1ccc2cc(CN(Cc3nnnn3CC3CCCO3)C3CCCC3)c(=O)[nH]c2c1 (centres undefined) | / | / | / | 8 | / | 0 | / | /
Cc1cc(S(=O)(=O)N2CCN(c3c(C)cccc3C)CC2)ccc1F | 21* | 14 | -50 | 2 | -13 | 19 | 9 | 12
Cc1ccc(-c2csc(N(CCc3ccccc3)C(=O)COc3ccccc3)n2)cc1 | -1 | 1 | -16 | 10 | -6 | -10 | / | /
Cc1nc(N2CCCCC2)c2c(C)c(C(=O)Nc3ccccc3C(F)(F)F)sc2n1 | 27* | / | -47 | 9 | -37 | 17 | 22* | 15
Cc1ccc(N2C(=O)c3ccccc3NC2C(C)Cc2ccc3c(c2)OCO3)cc1 (centres undefined) | 44* | 17 | -51 | 3 | -17 | 51 | 120* | 108*
COC(=O)c1ccc(Oc2nc(C)cc(Oc3ccccc3)n2)cc1 | 4 | 4 | 18 | 9 | 17 | 59 | / | /
CSc1ccccc1NC(=O)CSCc1ccc(Br)cc1 | 27* | 12 | -23 | / | -20 | 52 | 1 | 5
SMILES | NPY-Y1 antag | NPY-Y2 antag | NPY-Y1 PAM-ag | PGE2 EP2 inh | NPY2 pot ag | EP2 modulator | NPY-Y1 ant conf | NPY2 antag ctr | others
Cc1ccc(C(C)C(=O)N2CCC(n3nnc4ccccc4c3=O)CC2)cc1 (centres undefined) | / | / | / | 11 | / | -12 | / | /
CC(C(=O)NCCn1nnn(-c2ccccc2)c1=O)n1ncc2ccccc2c1=O (centres undefined) | / | / | / | 2 | / | -28 | / | /
CCC(=O)Nc1ccc(-c2nc3cc(CC)ccc3o2)cc1 | / | / | / | 10 | / | -80 | / | /
COC(=O)COc1ccc2c(-c3cccc([N+](=O)[O-])c3)cc(=O)oc2c1 | 0 | 1 | 8 | 18 | -6 | 13 | / | /
O=C(NC1CCCC1)C(c1ccsc1)N(C(=O)Cc1cccs1)c1ccccc1 (centres undefined) | 4 | 1 | 1 | 9 | 2 | 0 | / | /
CN1CCN(CCCC(=O)c2ccc(C3CCCC3)cc2)CC1 | 26* | 11 | -51 | 17 | -11 | -36 | 11 | 15
